Measured values taken from PMC9486128 (The Journal of Biological Chemistry, 2022).
Substitutions are numbered along the chain they refer to. “And” between values parts separate entries of the source, which are not always exact repeats. Equal entries are not always repeated.

How the values were obtained:
hHDAC8 [1] = target: T1, hHDAC8 (Homo sapiens, UniProt Q9BY41); experiment: Steady-state enzyme kinetics of hHDAC8 with fixed inhibitor concentration; format: biochemical; conditions: for type of inhibition of hHDAC8: from steady-state kinetics
T1 sequence (Q9BY41 1-377): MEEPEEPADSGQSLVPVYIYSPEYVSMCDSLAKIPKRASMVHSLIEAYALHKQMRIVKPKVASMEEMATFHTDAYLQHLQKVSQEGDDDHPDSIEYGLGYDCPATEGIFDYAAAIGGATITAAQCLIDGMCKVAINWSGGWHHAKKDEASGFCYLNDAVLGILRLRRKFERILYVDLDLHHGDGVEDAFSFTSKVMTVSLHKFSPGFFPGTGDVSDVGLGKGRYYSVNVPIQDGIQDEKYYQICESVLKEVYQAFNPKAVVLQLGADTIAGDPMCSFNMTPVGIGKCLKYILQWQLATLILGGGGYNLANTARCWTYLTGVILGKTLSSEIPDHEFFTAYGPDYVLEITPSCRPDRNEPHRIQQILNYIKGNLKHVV
How it was run: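 Commercial recombinant human HDAC8 from the Fluor-de-Lys kit was run with varied Fluor-de-Lys acetylated peptide-AMC substrate. Reactions contained vehicle or a fixed test compound concentration. Steady-state parameters came from Michaelis–Menten nonlinear regression.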

SmHDAC8 [2] = target: T2, SmHDAC8 (Schistosoma mansoni, UniProt A5H660); experiment: Binding to SmHDAC8 by quenching of intrinsic fluorescence
T2 sequence (A5H660 1-440): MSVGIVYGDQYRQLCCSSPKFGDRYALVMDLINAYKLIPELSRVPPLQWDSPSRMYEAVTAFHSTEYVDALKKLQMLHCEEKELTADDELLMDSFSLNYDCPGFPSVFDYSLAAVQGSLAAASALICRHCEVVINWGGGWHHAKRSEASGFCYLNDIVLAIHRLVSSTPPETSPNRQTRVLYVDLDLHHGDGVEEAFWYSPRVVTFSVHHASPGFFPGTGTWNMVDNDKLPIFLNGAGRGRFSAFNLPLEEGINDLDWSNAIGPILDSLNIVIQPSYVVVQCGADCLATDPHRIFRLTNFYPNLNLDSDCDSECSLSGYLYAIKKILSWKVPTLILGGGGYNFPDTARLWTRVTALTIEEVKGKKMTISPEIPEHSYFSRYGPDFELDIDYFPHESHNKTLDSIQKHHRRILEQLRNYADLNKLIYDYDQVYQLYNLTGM
How it was run: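 Recombinant His6-tagged SmHDAC8 was expressed in E. coli BL21(DE3) and used at 0.125 μM in 50 mM Tris pH 8.0, 150 mM KCl, 100 μM DTT. It was titrated with test compound from 1.6 nM to 125 μM, with 5 min stirred equilibration per addition at 25 °C. Intrinsic fluorescence quenching was read at 340 nm (excitation 280 nm), averaging 4–5 accumulations. Ki came from a quadratic 1:1 binding fit.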

[3] = tested on: acetylation of lysine residues within histone proteins of S. mansoni adult worm pairs; experiment: Histone K-acetylation Western blot on adult worm pairs; format: cell-based, Schistosoma mansoni
How it was run: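 Ten adult worm pairs were treated 24 or 72 h with test compound at concentrations taken from viability curves. Positive controls were TSA 1 μM and a reference HDAC inhibitor 20 μM; DMSO was the negative control. Lysis buffer contained 5 mM sodium butyrate. Histone-enriched fractions were run on 15% SDS-PAGE and blotted with anti-acetyl-lysine (1:4000) and anti-α-tubulin (1:5000), with Ponceau calibration. Acetyl-lysine densitometry was normalized to tubulin, then to DMSO.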

SmHDAC8 WT = target: T3, SmHDAC8 WT (Schistosoma mansoni, UniProt A5H660); experiment: Steady-state enzyme kinetics of SmHDAC8 with fixed inhibitor concentration; format: biochemical; conditions: for type of inhibition of SmHDAC8: from steady-state kinetics and IC50 at different substrate concentrations
T3 sequence (A5H660 1-440): T2 sequence (A5H660 1-440)
How it was run: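 SmHDAC8 (0.425 μM) was preincubated 15 min at 25 °C with DMSO, 5 μM or 1 μM test compound. Timed aliquots were quenched with TSA/trypsin. Initial rates came from product versus time via standard curve and were fitted to Michaelis–Menten. Two to four independent experiments were run.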

WT SmHDAC8 = target: T4, WT SmHDAC8 (Schistosoma mansoni, UniProt A5H660); experiment: Fluorescence emission spectra of WT SmHDAC8 with inhibitors; format: binding; conditions: inhibitor 25 μM, excitation 280 and 298 nm
T4 sequence (A5H660 1-440): T2 sequence (A5H660 1-440)
How it was run: (§1)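 WT SmHDAC8 or the W198A mutant (made by site-directed mutagenesis and expressed in E. coli) was used at 0.125 μM in 10 mM Tris pH 8.0, 150 mM KCl, 5 mM DTT. Protein was preincubated 15 min at 25 °C with 25 μM test compound, with a DMSO reference and enzyme-free blanks. Emission spectra were recorded after 280 and 298 nm excitation, averaging 4–5 accumulations. Some runs included 2 mM Na/K-tartrate.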

[4] = tested on: S. mansoni larvae (schistosomula); experiment: ATP-based luminescence viability assay on schistosomula; format: cell-based, Schistosoma mansoni; conditions: 72 h incubation, normalized to DMSO and gambogic acid 10 μM
How it was run: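 Schistosomula of a Puerto Rican strain were made by mechanical transformation of cercariae and purified on a Percoll gradient. They were exposed at 150 per well in phenol-red-free DMEM to test compound in DMSO for 72 h at 37 °C, 5% CO2. CellTiterGlo luminescence was read after 30 min. Three independent experiments were run. LD50 came from a variable-slope log(inhibitor) versus normalized response fit.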

SmHDAC8 W198A mutant = target: T5, SmHDAC8 W198A mutant (Schistosoma mansoni, UniProt A5H660, W198A); experiment: Fluorescence emission spectra of SmHDAC8 W198A mutant with inhibitors; format: binding; conditions: inhibitor 25 μM, excitation 280 and 298 nm
T5 sequence (A5H660 1-440 W198A): T2 sequence (A5H660 1-440) with W198A
How it was run: as §1

hHDAC8 [5] = target: T1, hHDAC8; experiment: hHDAC8 enzymatic activity inhibition; format: biochemical; conditions: for enhancement in potency toward hHDAC8: NF2883 with respect to NF2453, NF2889 with respect to NF2452
[6] = tested on: S. mansoni adult worm pairs; experiment: Adult worm pairs viability assay; format: cell-based, Schistosoma mansoni; conditions: for reduction of adult worm pairs viability: day 7; for adult worm pairs viability: 24 h
How it was run: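 Five adult worm pairs per sample were held in complete DMEM. Test compound was added once at 10, 20 or 50 μM, with no medium addition or replacement, against a DMSO vehicle control. Worms were scored 0–3 daily under a stereomicroscope for 7 days. The sample score was the sum of worm scores divided by worm number, expressed as percent relative to DMSO. Three experiments were run.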

SmHDAC8 [7] = target: T2, SmHDAC8; experiment: SmHDAC8 enzymatic activity inhibition; format: biochemical; conditions: for enhancement in potency toward SmHDAC8: NF2883 with respect to NF2453, NF2889 with respect to NF2452

Row | Structure (SMILES) | type of inhibition of hHDAC8 (hHDAC8 [1]) | Ki (SmHDAC8 [2]) [nM] | type of inhibition of SmHDAC8 (SmHDAC8 WT) | fluorescence signal of WT SmHDAC8 with respect to control (WT SmHDAC8) | LD50 on schistosomula [4] | fluorescence signal of SmHDAC8 W198A mutant with respect to control (SmHDAC8 W198A mutant) | IC50 (hHDAC8 [5]) [nM] | enhancement in potency toward hHDAC8 (hHDAC8 [5]) | reduction of adult worm pairs viability ([6]; 10 μM) | reduction of adult worm pairs viability ([6]; 20 μM) | adult worm pairs viability ([6]; 50 μM) | enhancement in potency toward SmHDAC8 (SmHDAC8 [7]) | also measured
1 | CN1CCC2(CC1)c1ccccc1N(Cc1ccc(C(=O)NO)s1)C2c1cccc(Cl)c1 (stereo not drawn) [NF2889, 5-((2-(3-Chlorophenyl)-1′-methylspiro[indoline-3,4′-piperidin]-1-yl)methyl)-N-hydroxythiophene-2-carboxamide] | competitive | 600 ± 200 | mixed-type inhibition | quenched | 26.2 ± 1.6 µM | no quenching | 1320 ± 70 | 2 fold | 50% | almost complete death | immediate loss of viability | 6 fold | kcat (hHDAC8 [1]; hHDAC8 with 2 μM NF2889): 0.011 ± 0.005 s⁻¹; increase of lysine acetylation signal versus DMSO ([3]; 5 μM for 72 h): 11 fold; increase of lysine acetylation signal versus DMSO ([3]; 10 μM for 24 h): 6.5 fold; kcat (SmHDAC8 WT; SmHDAC8 with 1 μM NF2889): 0.007 ± 0.003 s⁻¹
2 | CN1CCC2(CC1)c1ccccc1N(Cc1ccc(C(=O)NO)s1)C2c1ccc(Cl)cc1 (stereo not drawn) [NF2883, 5-((2-(4-chlorophenyl)-1′-methylspiro[indoline-3,4′-piperidin]-1-yl)methyl)-N-hydroxythiophene-2-carboxamide] | – | 130 ± 50 | – | – | 26.2 ± 1.1 µM | – | 160 ± 20 | about 20 fold | 50% | almost complete death | immediate loss of viability | about 20 fold | –
3 | O=C(NO)c1ccc(Cn2c3c(c4cc(Br)ccc42)SC(c2ccccc2)C3)s1 (stereo not drawn) [NF2886, 5-((7-Bromo-2-phenyl-2,3-dihydro-4H-thieno[3,2-b]indol-4-yl)methyl)-N-hydroxythiophene-2-carboxamide] | competitive | 9700 ± 7200 | competitive inhibitor | quenched | ~60 µM and 59.9 ± 4.9 µM | quenching | 3140 ± 570 | – | ineffective | ~50% | – | – | kcat (hHDAC8 [1]; hHDAC8 with 5 μM NF2886): 0.012 ± 0.004 s⁻¹; kcat (SmHDAC8 WT; SmHDAC8 with 5 μM NF2886): 0.017 ± 0.003 s⁻¹; increment of KM versus vehicle (SmHDAC8 WT; SmHDAC8 with 5 μM inhibitor): > 3 fold; reduction of adult worm pairs viability ([6]; 50 μM): ~50%; increase of IC50 with 150 μM substrate versus 50 μM (SmHDAC8 [7]; SmHDAC8): ~2 fold
4 | CC(/C=C/C(=O)NO)=C\[C@@H](C)C(=O)c1ccc(N(C)C)cc1 [TSA, Trichostatin A, reference compound] | – | – | – | – | – | – | – | – | – | – | – | – | increase of K-acetylation to tubulin ratio versus control ([3]; 1 μM, positive control): About 10 fold
